For two molecules, Kd results are on record in paper PMC7669533 (International Journal of Nanomedicine, 2020).

This experiment has as its target recombinant human VEGFR-2 (Homo sapiens, UniProt P35968). In words: SPR binding affinity to immobilized VEGFR-2. A digest of the protocol: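 Recombinant human receptor protein amine-coupled to a CM5 chip. Test peptides diluted in HBS-EP buffer and flowed over the surface at 0.0156, 0.03125, 0.0625, 0.125 and 0.25 μM, with resonance unit changes recorded. Response curves were fitted to a 1:1 Langmuir binding model to give the equilibrium dissociation constant KD.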
In general terms: In SPR one partner is held on a chip, and binding of the other changes the refractive index at the surface.

Ends that are not written are not given here.

A word on the Kd: it is the concentration at which binding is half-saturated.

Sequence of recombinant human VEGFR-2 (P35968 20-1356): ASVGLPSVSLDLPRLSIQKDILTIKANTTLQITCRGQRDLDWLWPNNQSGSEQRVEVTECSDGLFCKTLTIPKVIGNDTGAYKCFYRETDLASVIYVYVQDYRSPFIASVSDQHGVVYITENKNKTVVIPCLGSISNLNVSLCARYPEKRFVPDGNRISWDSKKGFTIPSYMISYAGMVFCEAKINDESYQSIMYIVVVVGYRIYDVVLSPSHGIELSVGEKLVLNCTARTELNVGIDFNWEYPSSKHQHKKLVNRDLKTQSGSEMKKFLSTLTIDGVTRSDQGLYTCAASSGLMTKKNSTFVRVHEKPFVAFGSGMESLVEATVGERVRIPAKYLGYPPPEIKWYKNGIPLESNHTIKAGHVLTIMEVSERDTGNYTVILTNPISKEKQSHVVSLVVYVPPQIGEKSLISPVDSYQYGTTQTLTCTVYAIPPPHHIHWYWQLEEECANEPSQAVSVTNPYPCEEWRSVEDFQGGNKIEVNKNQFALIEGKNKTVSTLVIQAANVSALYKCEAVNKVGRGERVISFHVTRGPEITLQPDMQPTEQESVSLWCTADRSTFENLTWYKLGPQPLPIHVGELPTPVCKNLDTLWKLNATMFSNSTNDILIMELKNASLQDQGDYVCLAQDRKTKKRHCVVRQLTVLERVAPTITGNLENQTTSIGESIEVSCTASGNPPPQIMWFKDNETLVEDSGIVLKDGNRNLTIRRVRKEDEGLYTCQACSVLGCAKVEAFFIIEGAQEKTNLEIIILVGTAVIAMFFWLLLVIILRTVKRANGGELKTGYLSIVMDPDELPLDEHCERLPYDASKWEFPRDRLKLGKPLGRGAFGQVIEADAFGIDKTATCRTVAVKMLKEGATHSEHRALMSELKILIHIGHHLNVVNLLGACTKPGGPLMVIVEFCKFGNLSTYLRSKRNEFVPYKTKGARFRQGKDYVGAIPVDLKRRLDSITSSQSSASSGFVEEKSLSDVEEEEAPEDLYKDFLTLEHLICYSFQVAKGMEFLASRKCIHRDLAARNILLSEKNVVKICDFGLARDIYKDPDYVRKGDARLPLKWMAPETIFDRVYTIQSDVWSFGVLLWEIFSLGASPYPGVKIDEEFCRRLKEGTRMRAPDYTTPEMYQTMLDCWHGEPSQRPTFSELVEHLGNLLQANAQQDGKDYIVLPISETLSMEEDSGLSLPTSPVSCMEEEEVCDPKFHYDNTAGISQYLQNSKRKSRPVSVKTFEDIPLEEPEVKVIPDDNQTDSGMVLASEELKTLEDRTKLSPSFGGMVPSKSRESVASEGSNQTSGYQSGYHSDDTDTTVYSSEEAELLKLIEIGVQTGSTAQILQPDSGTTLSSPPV

On to `CC(C)C[C@H](NC(=O)[C@H](Cc1c[nH]c2ccccc12)NC(=O)[C@@H](NC(=O)[C@H](C)NC(=O)[C@H](CS)NC(=O)[C@H](CCCNC(=N)N)NC(=O)[C@H](CCCNC(=N)N)NC(=O)[C@H](CCCNC(=N)N)NC(=O)[C@H](CCC(N)=O)NC(=O)[C@H](CCCNC(=N)N)NC(=O)[C@H](CCCNC(=N)N)NC(=O)[C@H](CCCCN)NC(=O)[C@H](CCCCN)NC(=O)[C@@H](N)CCCNC(=N)N)[C@@H](C)O)C(=O)N1CCC[C@H]1C(=O)N1CCC[C@H]1C(=O)N[C@@H](CCCNC(=N)N)C(=O)O` [TAT-AT7], for which the Kd worked out at 0.0228 µM. As for ATWLPPRC [AT7], the figure is 0.283 µM.
